Results on 3 molecules are retold here after paper PMC8809394 (Chemical Science, 2022).

Where a chain is given by its changes, count along the chain named. pKd: −log10 of the molar value. Several values for one entry are separate records, joined by “and”; a condition that tells them apart may be missing. Identical values can stand only once.

One data set can be described thus: Luminescence lifetime. In kind it is physicochemical. The settings on record: MQ H2O; λexc 450 nm, λem 620 nm; covalent ArMs 50 μM.
The target in data set [1] is T1, POPWT (prolyl oligopeptidase) (Pyrococcus furiosus, UniProt Q51714).
T1 sequence (Q51714 1-616): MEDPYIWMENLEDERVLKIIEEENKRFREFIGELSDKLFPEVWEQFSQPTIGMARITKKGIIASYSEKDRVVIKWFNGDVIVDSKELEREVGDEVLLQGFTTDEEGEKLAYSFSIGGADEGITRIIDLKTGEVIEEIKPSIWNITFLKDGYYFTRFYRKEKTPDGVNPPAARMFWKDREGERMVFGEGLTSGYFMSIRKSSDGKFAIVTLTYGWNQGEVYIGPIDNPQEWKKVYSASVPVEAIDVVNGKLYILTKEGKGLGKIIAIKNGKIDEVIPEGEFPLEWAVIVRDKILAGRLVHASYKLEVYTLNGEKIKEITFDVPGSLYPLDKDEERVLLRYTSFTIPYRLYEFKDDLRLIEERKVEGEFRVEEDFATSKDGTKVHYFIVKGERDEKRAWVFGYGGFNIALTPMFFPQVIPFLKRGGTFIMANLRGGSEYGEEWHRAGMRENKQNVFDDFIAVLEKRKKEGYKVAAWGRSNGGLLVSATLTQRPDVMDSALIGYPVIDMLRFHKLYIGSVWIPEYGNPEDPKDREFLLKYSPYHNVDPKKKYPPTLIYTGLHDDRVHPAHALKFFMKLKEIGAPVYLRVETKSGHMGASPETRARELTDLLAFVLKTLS
Nature of the data set: Luminescence lifetime titration, cofactor binding to POPWT. The settings on record: for pKd: POPWT 0-300 μM, cofactor 5 μM, MQ H2O (+/- 0.5% ACN); for Δ lifetime (free vs. bound cofactor): non-covalent binding to POPWT. In a few lines:
(§1)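 Non-covalent binding is measured by luminescence lifetime titration of the Ru(Bpy)3 2+-type cofactor against Pyrococcus furiosus prolyl oligopeptidase scaffold variants. Kd comes from the titration. Δ lifetime is the lifetime difference between free and bound cofactor. Each plotted point is a single measurement. Error bars are standard deviations from single-exponential tail fitting of the decay data.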

The target in data set [2] is T2, POPNeut (prolyl oligopeptidase variant) (Pyrococcus furiosus, UniProt Q51714, G99A/K255A/R198A/R338A/R55A/W142A/Y326A).
T2 sequence (Q51714 1-616 R55A/G99A/W142A/R198A/K255A/Y326A/R338A): T1 sequence (Q51714 1-616) with R55A, G99A, W142A, R198A, K255A, Y326A, R338A
The data set is described as follows: Luminescence lifetime titration, cofactor binding to POPNeut. Put shortly: as §1

In data set [3] the target is T3, POPNeg (prolyl oligopeptidase variant) (Pyrococcus furiosus, UniProt Q51714, G99D/K255A/R198A/R338A/R55A/W142D/Y326D).
T3 sequence (Q51714 1-616 R55A/G99D/W142D/R198A/K255A/Y326D/R338A): T1 sequence (Q51714 1-616) with R55A, G99D, W142D, R198A, K255A, Y326D, R338A
The data set is described as follows: Luminescence lifetime titration, cofactor binding to POPNeg. The settings on record: non-covalent binding to POPNeg. Put shortly: as §1

Another data set has as its target BSA (Bos taurus, UniProt P02769). Nature of the data set: Luminescence lifetime titration with BSA. In kind it is binding. The settings on record: 3a 5 μM, BSA in MQ H2O.
For data set [4] the following is noted: deoxygenated acetonitrile ref 5,8; cited from earlier work.

Sequence of BSA (P02769 25-607): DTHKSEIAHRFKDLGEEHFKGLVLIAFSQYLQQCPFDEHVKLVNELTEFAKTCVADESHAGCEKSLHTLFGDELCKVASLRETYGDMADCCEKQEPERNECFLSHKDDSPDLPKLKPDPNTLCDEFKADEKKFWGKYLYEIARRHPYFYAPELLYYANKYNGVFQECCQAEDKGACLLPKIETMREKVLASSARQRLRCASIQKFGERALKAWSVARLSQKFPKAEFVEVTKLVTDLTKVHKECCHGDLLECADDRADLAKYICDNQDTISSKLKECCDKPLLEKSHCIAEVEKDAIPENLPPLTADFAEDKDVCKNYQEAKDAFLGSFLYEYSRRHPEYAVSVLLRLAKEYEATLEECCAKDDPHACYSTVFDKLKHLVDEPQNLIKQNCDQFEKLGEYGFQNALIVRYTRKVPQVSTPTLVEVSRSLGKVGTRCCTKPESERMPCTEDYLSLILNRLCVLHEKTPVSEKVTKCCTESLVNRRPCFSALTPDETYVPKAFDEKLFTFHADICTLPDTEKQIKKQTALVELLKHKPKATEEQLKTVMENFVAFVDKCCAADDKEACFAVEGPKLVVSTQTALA

For `[Cl-].[Cl-].[Ru+2].c1ccc(-c2ccccn2)nc1.c1ccc(-c2ccccn2)nc1.c1ccc(-c2ccccn2)nc1` [3a, Ru(Bpy)3^2+], in the data set “Luminescence lifetime”, the “Lifetime (luminescence)” value amounted to 573 ns. Besides, the pKd in data set [1] was 4.55; in data set [2] (POPNeut 0-300 μM, cofactor 5 μM, MQ H2O) it was 5.77 and 5.78. Besides, the “Δ lifetime (free vs. bound cofactor)” value in data set [1] was found to be 96 ns; in data set [2] (non-covalent binding to POPNeut), 166 ns; in data set [3], 183 ns. In addition, the “binding to BSA” value was “minimal non-specific binding affinity” at BSA and “negligible binding” at BSA (listed as Ru(Bpy)3^2+). Moreover, in data set [4], the luminescence lifetime was 930 ns.

Turning to `[Ru+2].c1ccc(-c2ccccn2)nc1.c1ccc(-c2ccccn2)nc1.c1ccc(-c2ccccn2)nc1` [3b], in data set [1], the pKd is 4.52 and the “Δ lifetime (free vs. bound cofactor)” value was determined as 110 ns.

`O=C([O-])c1ccnc(-c2cc(C(=O)[O-])ccn2)c1.[Ru+2].c1ccc(-c2ccccn2)nc1.c1ccc(-c2ccccn2)nc1` [3d]: in data set [1], the negative logarithm of the Kd (pKd) was 4.52 and 4.53. For the same molecule, the “Δ lifetime (free vs. bound cofactor)” value in data set [1] worked out at 35 ns; in data set [3], 125 ns.
